According to ChEMBL document CHEMBL3526127, “Absorption, elimination, and metabolism of CS-1036, a novel α-amylase inhibitor in rats and monkeys, and the relationship between gastrointestinal distribution and suppression of glucose absorption” (Drug Metab Dispos, 2013):

Columns and labels:
[1] = AUClast in F344 rat at 0.3 mg/kg, iv administered as single dose by LC-MS/MS method; assay type: ADME, organism-based; set-up: time 0 - last, dose 0.3 mg/kg, route intravenous; details: plasma
How it was run: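 Fasted male F344 rats (146–185 g) or male cynomolgus monkeys (3.48–4.29 kg), n = 4 per dose, given single iv or oral dose of 0.3, 1.0, 3.0 or 10.0 mg/kg; monkeys dosed with 2-week washouts. Blood sampled to 48 h; plasma stored frozen. LC-MS/MS with deuterated internal standard. Noncompartmental analysis: AUClast by trapezoidal rule; AUC0–inf = AUClast + Ctz/terminal rate constant; mean ± S.D.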

[2] = Clearance in cynomolgus monkey at 0.3 mg/kg, iv administered as single dose by LC-MS/MS method; assay type: ADME, organism-based, Macaca fascicularis; set-up: dose 0.3 mg/kg, route intravenous; details: in vivo
How it was run: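 Fasted male F344 rats (146–185 g) and male cynomolgus monkeys (3.48–4.29 kg), n = 4 each, received a single iv dose; monkeys had 2-week washouts between doses. Blood was sampled up to 48 h and plasma stored at […]. Plasma parent was quantified by LC-MS/MS with a deuterated internal standard. CL = dose/AUC0–inf by noncompartmental analysis; mean ± S.D.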

[3] = Drug excretion in F344 rat feces at 1 mg/kg, po administered as single dose after 24 hrs by scintillation counting method; assay type: ADME, organism-based; set-up: dose 1 mg/kg, route oral; details: in vivo
How it was run: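 [14C]-labelled drug (1 mg/kg, 42.2 µCi/kg) was given orally to fasted F344 rats (164–168 g, n = 3). Urine and feces were collected to 24 h; feces were homogenized in 9 volumes of water, combusted and counted. Parent fraction came from the excreted radioactivity times the radio-HPLC (HILIC) peak-area ratio; mean ± S.D.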

[4] = Drug distribution in F344 rat cecum at 1 mg/kg, po administered as single dose after 2 hrs by scintillation counting method; assay type: ADME, organism-based, Caecum; set-up: dose 1 mg/kg, route oral; details: in vivo
How it was run: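 [14C]-labelled drug (1 mg/kg, 42.4 µCi/kg) was given orally to fasted F344 rats (148–168 g, n = 3). Contents of stomach, duodenum+jejunum, ileum and cecum were washed out with water at 0.5–8 h, homogenized, solubilized and counted by liquid scintillation. Results are % of dose, mean ± S.D.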

[5] = Ratio of drug level in blood to plasma in cynomolgus monkey after 5 mins; assay type: ADME, Macaca fascicularis
[6] = Drug metabolism in monkey kidney S9 fractions at 0.42 uCi/ml assessed as metabolite formation in presence of NADPH after 1 hr at 37 degC by LC-MS/MS method; assay type: ADME, tissue-based, Macaca mulatta; details: rhesus monkey, s9, 1 h
[7] = Drug metabolism in human intestinal S9 fractions at 0.42 uCi/ml assessed as metabolite formation in presence of NADPH after 1 hr at 37 degC by LC-MS/MS method; assay type: ADME, Intestine; details: s9, 1 h
Cynomolgus monkey = assay: Total drug excretion in cynomolgus monkey at 3 mg/kg, iv administered as single dose after 0 to 336 hrs by scintillation counting method; assay type: ADME, organism-based, Macaca fascicularis; set-up: dose 3 mg/kg, route intravenous; details: in vivo
How it was run: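 Fasted male cynomolgus monkeys (n = 4) were dosed with 14C-labelled drug at 3 mg/kg, iv via saphenous vein (191 µCi/kg) or orally by stomach catheter (156.5 µCi/kg). Urine, feces and cage-wash water were collected to 336 h. Radioactivity was measured by liquid scintillation counting, with feces homogenized in water, and expressed as % of dose.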

[8] = Drug excretion in cynomolgus monkey urine at 3 mg/kg, po administered as single dose after 48 hrs by scintillation counting method; details: in vivo

| AUC(0-t) [1] | clearance [2] | Drug excretion [3] | Drug uptake [4] | blood plasma ratio at 5 min [5] | Drug metabolism [6] | Drug metabolism [7] | Drug excretion (Cynomolgus monkey) | Drug excretion [8] | SMILES |
| --- | --- | --- | --- | --- | --- | --- | --- | --- | --- |
| 1860 ng·h/mL | 2.55 mL/min/kg |  |  |  |  |  |  |  | C[C@H]1O[C@@H](O[C@H]2[C@H](O)[C@@H](O)[C@@H](O[C@H]3[C@H](O)CN[C@@H]3CO)O[C@@H]2CO)[C@H](O)[C@@H](O)[C@@H]1O |
|  |  | 70.3% | 49.9% | 0.595 | metabolite_not_detected | metabolite_not_detected | 96.29% | 2.9% | C[C@H]1O[C@@H](O[C@H]2[C@H](O)[C@@H](O)[C@@H](O[14C@H]3[14C@H](O)[14CH2]N[14C@@H]3[14CH2]O)O[C@@H]2CO)[C@H](O)[C@@H](O)[C@@H]1O |
